In ChEMBL document CHEMBL3804761, “Synthesis of a stable and orally bioavailable englerin analogue” (Bioorg Med Chem Lett, 2016):

Key:
Type in all cases: functional
[1] = Growth inhibition of human SKOV3 cells assessed as cell growth at 10 uM incubated for 48 hrs by sulforhodamine B assay relative to control; settings: SK-OV-3, 48 h, read-out: Activity
In short: (§1)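 Run in the standard NCI 60-cell-line screen. Cells were exposed to drug for two days, and the read-out was sulforhodamine B staining. Compound was tested at a single final concentration of 10 µM in every line, and results are reported as growth percent.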

[2] = Growth inhibition of human TK10 cells incubated for 48 hrs by sulforhodamine B assay; settings: TK-10, 48 h; for CC50: read-out: pLC50 (the source's name) (converted); for TGI: read-out: pTGI (converted)
In short: (§2)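 Tested in the standard NCI 60-cell-line protocol with two-day drug exposure and a sulforhodamine B endpoint. Compounds were first screened at a single final concentration of 10 µM, reported as growth percent. They were then run as five 10-fold dilutions starting from a high concentration of 100 µM to give dose-response curves.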

[3] = Growth inhibition of human SNB75 cells incubated for 48 hrs by sulforhodamine B assay; settings: SNB-75, 48 h; for TGI: read-out: pTGI (converted); in short: as §2
NCI-H460 [4] = assay: Growth inhibition of human NCI-H460 cells assessed as cell growth at 10 uM incubated for 48 hrs by sulforhodamine B assay relative to control; settings: NCI-H460, 48 h, read-out: Activity; in short: as §1
[5] = Growth inhibition of human HOP92 cells assessed as cell growth at 10 uM incubated for 48 hrs by sulforhodamine B assay relative to control; settings: HOP-92, 48 h, read-out: Activity
In short: (§3)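 Single-dose screen in the NCI 60-cell-line panel at one final concentration of 10 µM. Two-day drug exposure with a sulforhodamine B endpoint. Values are growth percent for each cell line.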

SK-MEL-28 = assay: Growth inhibition of human SK-MEL-28 cells assessed as cell growth at 10 uM incubated for 48 hrs by sulforhodamine B assay relative to control; settings: SK-MEL-28, 48 h, read-out: Activity; in short: as §1
NCI-H322M [6] = assay: Growth inhibition of human NCI-H322M cells incubated for 48 hrs by sulforhodamine B assay; settings: for TGI: read-out: pTGI (converted)
In short: (§4)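 NCI 60-cell-line panel, standard protocol. Cells exposed to compound for two days, growth read by sulforhodamine B staining. Tested at five 10-fold dilutions, top concentration 100 µM, to give dose-response curves.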

A498 = assay: Growth inhibition of human A498 cells assessed as cell growth at 10 uM incubated for 48 hrs by sulforhodamine B assay relative to control; settings: A498, 48 h, read-out: Activity
[7] = Growth inhibition of human OVCAR3 cells assessed as cell growth at 10 uM incubated for 48 hrs by sulforhodamine B assay relative to control; settings: OVCAR-3, 48 h, read-out: Activity; in short: as §1
NCI-H460 [8] = assay: Growth inhibition of human NCI-H460 cells incubated for 48 hrs by sulforhodamine B assay; settings: NCI-H460, 48 h; for CC50: read-out: pLC50 (the source's name) (converted); for TGI: read-out: pTGI (converted); in short: as §4
CCRF-CEM [9] = assay: Growth inhibition of human CCRF-CEM cells incubated for 48 hrs by sulforhodamine B assay; settings: for CC50: read-out: pLC50 (the source's name) (converted); for TGI: read-out: pTGI (converted); in short: as §4
[10] = Growth inhibition of human OVCAR8 cells incubated for 48 hrs by sulforhodamine B assay; settings: OVCAR-8, 48 h; for TGI: read-out: pTGI (converted); in short: as §4
[11] = Growth inhibition of human UO31 cells incubated for 48 hrs by sulforhodamine B assay; settings: UO-31, 48 h; for CC50: read-out: pLC50 (the source's name) (converted); for TGI: read-out: pTGI (converted); in short: as §2
[12] = Growth inhibition of human Hs 578T cells incubated for 48 hrs by sulforhodamine B assay; settings: for CC50: read-out: pLC50 (the source's name) (converted); for TGI: read-out: pTGI (converted)
[13] = Growth inhibition of human HL-60(TB) cells assessed as cell growth at 10 uM incubated for 48 hrs by sulforhodamine B assay relative to control; settings: HL-60, 48 h, read-out: Activity; in short: as §3
[14] = Growth inhibition of human SF268 cells incubated for 48 hrs by sulforhodamine B assay; settings: SF-268, 48 h; for TGI: read-out: pTGI (converted); in short: as §4
[15] = Growth inhibition of human OVCAR5 cells assessed as cell growth at 10 uM incubated for 48 hrs by sulforhodamine B assay relative to control; settings: OVCAR-5, 48 h, read-out: Activity; in short: as §1
[16] = Growth inhibition of human OVCAR3 cells incubated for 48 hrs by sulforhodamine B assay; settings: OVCAR-3, 48 h; for TGI: read-out: pTGI (converted); in short: as §4
A549 = assay: Growth inhibition of human A549/ATCC cells incubated for 48 hrs by sulforhodamine B assay; settings: A549, 48 h; for TGI: read-out: pTGI (converted); in short: as §4
[17] = Growth inhibition of human OVCAR8 cells assessed as cell growth at 10 uM incubated for 48 hrs by sulforhodamine B assay relative to control; settings: OVCAR-8, 48 h, read-out: Activity; in short: as §1
NCI-H322M [18] = assay: Growth inhibition of human NCI-H322M cells assessed as cell growth at 10 uM incubated for 48 hrs by sulforhodamine B assay relative to control; settings: read-out: Activity; in short: as §1
NCI-H522 = assay: Growth inhibition of human NCI-H522 cells incubated for 48 hrs by sulforhodamine B assay; settings: NCI-H522, 48 h; for TGI: read-out: pTGI (converted); in short: as §4
CCRF-CEM [19] = assay: Growth inhibition of human CCRF-CEM cells assessed as cell growth at 10 uM incubated for 48 hrs by sulforhodamine B assay relative to control; settings: read-out: Activity; in short: as §3
[20] = Growth inhibition of human SW620 cells assessed as cell growth at 10 uM incubated for 48 hrs by sulforhodamine B assay relative to control; settings: SW-620, 48 h, read-out: Activity; in short: as §1
NCI-H23 = assay: Growth inhibition of human NCI-H23 cells assessed as cell growth at 10 uM incubated for 48 hrs by sulforhodamine B assay relative to control; settings: NCI-H23, 48 h, read-out: Activity; in short: as §1
[21] = Growth inhibition of human SF539 cells incubated for 48 hrs by sulforhodamine B assay; settings: SF-539, 48 h; for TGI: read-out: pTGI (converted); in short: as §4
[22] = Growth inhibition of human SF295 cells incubated for 48 hrs by sulforhodamine B assay; settings: SF-295, 48 h; for TGI: read-out: pTGI (converted); in short: as §4
[23] = Growth inhibition of human HCC2998 cells assessed as cell growth at 10 uM incubated for 48 hrs by sulforhodamine B assay relative to control; settings: HCC 2998, 48 h, read-out: Activity; in short: as §3

## CC(C)[C@@]12C[C@@H](NC(=O)CO)[C@@](C)(O1)[C@@H]1CC[C@@H](C)[C@H]1[C@@H]2OC(=O)/C=C/c1ccccc1
[1]
  growth at 10 µM: 101%
[2]
  GI50: 28.8 µM
  CC50: > 50.1 µM
  TGI: > 50.1 µM
[3]
  GI50: 9.77 µM
  LC50: > 50.1 µM
  TGI: 43.7 µM
NCI-H460 [4]
  growth at 10 µM: 108%
[5]
  growth at 10 µM: 88.6%
SK-MEL-28
  growth at 10 µM: 112%
NCI-H322M [6]
  GI50: > 50.1 µM
  LC50: > 50.1 µM
  TGI: > 50.1 µM
A498
  growth at 10 µM: -15.2%
[7]
  growth at 10 µM: 106%
NCI-H460 [8]
  GI50: 17 µM
  CC50: > 50.1 µM
  TGI: > 50.1 µM
CCRF-CEM [9]
  GI50: 14.1 µM
  CC50: > 50.1 µM
  TGI: > 50.1 µM
[10]
  GI50: 4.79 µM
  LC50 (concentration killing 50% of cells): > 50.1 µM
  TGI: > 50.1 µM
[11]
  GI50: 6.17 µM
  CC50: > 50.1 µM
  TGI: > 50.1 µM
[12]; read-out: GI50
  GI50: 0.832 µM
[12]; read-out: pGI50 (converted)
  GI50: 0.832 µM
[12]
  CC50: > 50.1 µM
  TGI: 3.39 µM
[13]
  growth at 10 µM: 91.7%
[14]
  GI50: 14.8 µM
  LC50 (lethal concentration, 50% net cell kill): > 50.1 µM
  TGI: > 50.1 µM
[15]
  growth at 10 µM: 93%
[16]
  GI50: 14.8 µM
  LC50: > 50.1 µM
  TGI: 49 µM
A549
  GI50: 13.5 µM
  LC50: > 50.1 µM
  TGI: > 50.1 µM
[17]
  growth at 10 µM: 51.5%
NCI-H322M [18]
  growth at 10 µM: 77.8%
NCI-H522
  GI50: 19.1 µM
  LC50: > 50.1 µM
  TGI: > 50.1 µM
CCRF-CEM [19]
  growth at 10 µM: 99.8%
[20]
  growth at 10 µM: 109%
NCI-H23
  growth at 10 µM: 81.9%
[21]
  GI50: 42.7 µM
  LC50: > 50.1 µM
  TGI: > 50.1 µM
[22]
  GI50: 18.6 µM
  LC50 (concentration causing 50% net cell kill): > 50.1 µM
  TGI: > 50.1 µM

## C/C(=C\C(=O)O[C@H]1[C@@H]2[C@H](C)CC[C@H]2[C@]2(C)O[C@@]1(C(C)C)C[C@H]2NC(=O)CO)c1ccccc1
[1]
  growth at 10 µM: 110%
[2]
  GI50: 83.2 µM
  CC50: > 100 µM
  TGI: > 100 µM
[3]
  GI50: 12.3 µM
  LC50: > 100 µM
  TGI: > 100 µM
NCI-H460 [4]
  growth at 10 µM: 106%
[5]
  growth at 10 µM: 87.1%
SK-MEL-28
  growth at 10 µM: 118%
NCI-H322M [6]
  GI50: > 100 µM
  LC50: > 100 µM
  TGI: > 100 µM
A498
  growth at 10 µM: -24.6%
[7]
  growth at 10 µM: 121%
NCI-H460 [8]
  GI50: 38 µM
  CC50: > 100 µM
  TGI: > 100 µM
[23]
  growth at 10 µM: 104%
CCRF-CEM [9]
  GI50: 25.1 µM
  CC50: > 100 µM
  TGI: 77.6 µM
[10]
  GI50: 7.59 µM
  LC50 (concentration killing 50% of cells): > 100 µM
  TGI: > 100 µM
[11]
  GI50: 3.02 µM
  CC50: > 100 µM
  TGI: 12 µM
[12]; read-out: GI50
  GI50: 2.24 µM
[12]; read-out: pGI50 (converted)
  GI50: 2.24 µM
[12]
  CC50: > 100 µM
  TGI: 6.92 µM
[14]
  GI50: 26.9 µM
  LC50 (lethal concentration, 50% net cell kill): > 100 µM
  TGI: > 100 µM
[15]
  growth at 10 µM: 119%
[16]
  GI50: 32.4 µM
  LC50: > 100 µM
  TGI: 93.3 µM
A549
  GI50: 47.9 µM
  LC50: > 100 µM
  TGI: > 100 µM
[17]
  growth at 10 µM: 61.2%
NCI-H322M [18]
  growth at 10 µM: 105%
NCI-H522
  GI50: 27.5 µM
  LC50: > 100 µM
  TGI: 81.3 µM
CCRF-CEM [19]
  growth at 10 µM: 94.1%
[20]
  growth at 10 µM: 103%
NCI-H23
  growth at 10 µM: 97.7%
[21]
  GI50: 49 µM
  LC50: > 100 µM
  TGI: > 100 µM
[22]
  GI50: 36.3 µM
  LC50 (concentration causing 50% net cell kill): > 100 µM
  TGI: > 100 µM
